This is an account of results in ChEMBL document CHEMBL1154223, “Oxygenated lignans from the fruits of Schisandra arisanensis” (2009).

Type in all cases: functional
In assay [1] the test system is PBMC. The experiment in a line: Inhibition of 5 ug/ml PHA-stimulated human PBMC proliferation assessed as [3H]thymidine uptake at 100 uM after 3 days by scintillation counting. The essentials: (§1)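 Human PBMC at 2 × 10^6 cells/mL were plated with or without PHA and exposed to test compound at 100 µM. Cultures were kept at 37 °C in humidified 5% CO2-air for 3 days, then pulsed with tritiated thymidine at 1 µCi/well for 16 h. Cells were harvested onto glass fiber filters, and radioactivity was counted by scintillation. Results are given as % inhibition.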

Assay [2] relates to PBMC. The experiment in a line: Inhibition of human PBMC proliferation assessed as [3H]thymidine uptake at 100 uM after 3 days by scintillation counting. The method, boiled down:
as §1

In assay [3] the test system is PBMC. The experiment in a line: Inhibition of 0.2 ug/ml PHA-stimulated human PBMC proliferation assessed as [3H]thymidine uptake at 100 uM after 3 days by scintillation counting. The method, boiled down: as §1
The test system of assay [4] is PBMC. The experiment in a line: Inhibition of human PBMC proliferation assessed as [3H]thymidine uptake at 5 uM after 3 days by scintillation counting.
In assay [5] the test system is PBMC. The experiment in a line: Inhibition of 5 ug/ml PHA-stimulated human PBMC proliferation assessed as [3H]thymidine uptake at 5 uM after 3 days by scintillation counting.

SMILES strings stand for the structures.

By inhibition is commonly meant the change of the read-out against control, counted positive when it falls. For `C/C=C(/C)C(=O)O[C@H]1c2cc(OC)c(OC)c(OC)c2-c2c(cc(O)c(OC)c2OC)C[C@@H](C)[C@@]1(C)O`, the “inhibition (INH)” value in the assay on PBMC [1] is listed as 44.3%; in the assay on PBMC [3], 67%. In the assay with PBMC [2], the inhibition at 100 µM stood at 44.5%.
As to `COc1cc([C@@H]2c3cc(OC)c(OC)cc3C(=O)[C@@H](C)[C@H]2C)ccc1O`, the “inhibition (INH)” value came out at 95.6% in the assay with PBMC [1] and 82.7% with PBMC [3]. Besides, in the assay with PBMC [2], the inhibition at 100 µM worked out at 61%.
For `C/C=C(/C)C(=O)O[C@H]1c2cc3c(c(OC)c2-c2c(cc(OC)c(OC)c2O)C[C@H](C)[C@]1(C)O)OCO3`, the “inhibition (INH)” value worked out at 14.6% in the assay with PBMC [1] and 16.4% in the assay with PBMC [3]. Besides, the inhibition at 100 µM in the assay on PBMC [2] stood at 12.7%.
Take `CC=C(C)C(=O)O[C@H]1c2cc3c(c(OC)c2-c2c(cc(OC)c(OC)c2OC)C[C@H](C)[C@]1(C)O)OCO3`: the “inhibition (INH)” value with PBMC [1] turned out to be 58.9%; in the assay with PBMC [3], 75.2%. The inhibition at 100 µM in the assay on PBMC [2] came to 36.1%.
Turning to `C/C=C(/C)C(=O)O[C@H]1c2cc(OC)c(OC)c(O)c2-c2c(cc3c(c2OC)OCO3)C[C@@H](C)[C@@]1(C)O`, the “inhibition (INH)” value came out at 66.6% in the assay on PBMC [1] and 74% in the assay on PBMC [3]. In addition, in the assay with PBMC [2], the inhibition at 100 µM turned out to be 47%.
As to `COc1cc2c(c(O)c1OC)-c1c(cc(O)c(OC)c1OC)C[C@H](C)[C@H](C)C2` [ARISANSCHININ F], the “inhibition (INH)” value stood at 92.9% in the assay with PBMC [1] and 81.7% with PBMC [3]. Also, the inhibition at 100 µM in the assay with PBMC [2] came to 58.5%.
The corresponding values for `COc1cc2c(c(O)c1OC)-c1c(cc(O)c(OC)c1OC)C[C@@H](C)[C@@H](C)C2` [ARISANSCHININ G] are 92.5%, 76.3% and 54.7%.
In the same order, the values of `COc1cc([C@@H]2c3cc(OC)c(O)cc3C(=O)[C@@H](C)[C@H]2C)ccc1O` [ARISANTETRALONE A] are 91.9%, 78.1% and 59.7%.
In the same order, the values of `COc1cc([C@@H]2c3cc(O)c(OC)cc3C(=O)[C@@H](C)[C@H]2C)ccc1O` [ARISANTETRALONE B] are 90.8%, 75.3% and 56.9%.
As to `COc1cc2c(cc1O)C(=O)[C@@H](C)[C@@H](C)[C@@H]2c1ccc(OC)c(OC)c1` [ARISANTETRALONE C], the “inhibition (INH)” value stood at 89.3% with PBMC [1] and 76.3% in the assay on PBMC [3]. Further, the inhibition at 100 µM with PBMC [2] worked out at 54.1%.
Regarding `COc1cc2c(cc1O)C(=O)[C@H](C)[C@@H](C)[C@@H]2c1ccc(OC)c(OC)c1` [ARISANTETRALONE D], the “inhibition (INH)” value in the assay with PBMC [1] is given as 83.9%; in the assay with PBMC [3] it was 70.1%. Besides, the inhibition at 100 µM in the assay on PBMC [2] was 34.1%.
Consider `C/C=C/C[C@@H](C)[C@@H](O)[C@H]1C(=O)N[C@@H](CC)C(=O)N(C)CC(=O)N(C)[C@@H](CC(C)C)C(=O)N[C@@H](C(C)C)C(=O)N(C)[C@@H](CC(C)C)C(=O)N[C@@H](C)C(=O)N[C@H](C)C(=O)N(C)[C@@H](CC(C)C)C(=O)N(C)[C@@H](CC(C)C)C(=O)N(C)[C@@H](C(C)C)C(=O)N1C` [CYCLOSPORINE], for which the inhibition at 5 µM in the assay with PBMC [4] was 25.5%. In addition, in the assay on PBMC [5], the “inhibition (INH)” value was found to be 89.9%.
On to `COc1cc2c(c(OC)c1OC)-c1c(cc3c(c1OC)OCO3)[C@H](OC(=O)c1ccccc1)[C@@](C)(O)[C@@H](C)C2` [GOMISIN G], for which the “inhibition (INH)” value in the assay on PBMC [1] is reported as 88.6%; in the assay on PBMC [3] it was 75.8%. Further, the inhibition at 100 µM in the assay on PBMC [2] came to 46.2%.
As to `COc1cc(C[C@@H](C)[C@@H](C)Cc2cc(O)c(OC)c(OC)c2)cc(O)c1OC` [PREGOMISIN], the “inhibition (INH)” value in the assay on PBMC [1] was found to be 95.6%; in the assay with PBMC [3] it was 83%. Besides, the inhibition at 100 µM with PBMC [2] came out at 63.9%.
Take `COc1cc2c(c(O)c1OC)-c1c(cc(OC)c(OC)c1OC)C[C@@H](C)[C@@H](C)C2` [SCHISANHENOL]: the “inhibition (INH)” value was 76% in the assay on PBMC [1] and 80.1% in the assay on PBMC [3]. Further, the inhibition at 100 µM in the assay on PBMC [2] is 60.8%.
